Activity calls are given as the source filed them. The calls are words filed in the database; no cut-off is given here.
What was measured:
[1] = tested on: Influenza A virus; assay: Antiviral activity against Influenza A virus (H1N1) infected in dog MDCK cells assessed as inhibition of virus-induced cytopathic effect treated 1 hr post infection and measured after 48 hrs by CCK-8 assay; type: functional, organism-based
[2] = tested on: Influenza A virus; assay: Antiviral activity against Influenza A virus H5N1 infected in dog MDCK cells assessed as inhibition of virus-induced cytopathic effect treated 1 hr post infection and measured after 48 hrs by CCK-8 assay; type: functional, organism-based
[3] = Binding affinity to influenza neuraminidase incubated for 2 hrs by ELISA; design: species or system Influenza A virus
Method in brief: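 His-tagged neuraminidase expressed in E. coli BL21 and Ni-affinity purified was immobilised and blocked with BSA. Biotinylated peptides at varied concentrations were bound at 37 °C for 2 h, followed by streptavidin-HRP for 1 h and HRP substrate for 15 min, then OD450. Kd came from fitting background-subtracted absorbance against peptide concentration.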

[4] = Hemolytic activity in rabbit red blood cells incubated for 60 mins; type: ADME, cell-based, Oryctolagus cuniculus, Erythrocyte; conditions: red blood cells (erythrocytes)
Method in brief: (§1)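 Fibrinogen-free rabbit blood was mixed with 0.9% saline and centrifuged to give a 2% red cell suspension. Peptide solutions were combined with the suspension, kept 60 min at 37 °C and centrifuged. Supernatant OD600 gave hemolysis, and HC50 is the 50% hemolytic concentration.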

[5] = Inhibition of Influenza A virus (H1N1) neuraminidase using 4-MU-NANA as substrate preincubated for 1 hr followed by substrate addition and measured after 18 hrs by fluorescence method
Method in brief: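 Peptide dilutions were preincubated with diluted H1N1 virus for 1 h at 37 °C. 4-MU-NANA was then added and reactions ran 18 h at 37 °C. Released 4-methylumbelliferone was read by fluorescence (Ex 355/Em 460). IC50 is the peptide concentration reducing neuraminidase activity by 50%.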

[6] = tested on: Erythrocyte; assay: Hemolytic activity in rabbit red blood cells at 100 uM incubated for 60 mins; type: ADME, cell-based, Oryctolagus cuniculus; conditions: 1 h; method in brief: as §1
[7] = tested on: HEK-293T; assay: Cytotoxicity against human HEK293T cells at 50 uM incubated for 48 hrs by CCK-8 assay; type: cell-based
Method in brief: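 HEK 293T cells were seeded at 5000 per well in DMEM with 10% FBS. Peptides were added at 0.78 to 50 μM for 48 h, and viability was read by CCK-8.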

[8] = […] assessed as compound remaining after 18 hrs by RP-HPLC analysis; type: ADME, cell-free; conditions: human, plasma
[9] = Drug uptake in human HEK293T cells at 2 uM measured upto 12 hrs by using rhodamine-labeled peptide by flow cytometric analysis; type: ADME, cell-based; conditions: hek-293t
Method in brief: (§2)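 HEK 293T cells were given rhodamine-labelled peptides at 2 μM and sampled at 2, 4, 8 and 12 h. Cells were PBS-washed, fixed in 4% paraformaldehyde and DAPI-stained, then examined by laser scanning confocal microscopy and by FACS.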

[10] = Drug uptake in human HEK293T cells at 2 uM measured upto 12 hrs by using rhodamine-labeled peptide by DAPI staining based laser scanning confocal microscopic analysis; type: ADME, cell-based; conditions: hek-293t; method in brief: as §2
[11] = tested on: Influenza A virus; assay: Antiviral activity against Influenza A virus (H1N1) infected in BALB/c mouse assessed as recovery of normal body weight at 1 mg/kg/day, iv measured after 6 days; type: functional, organism-based; conditions: time 6.0 day
Method in brief: (§3)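 Six-week-old male Balb/c mice, randomised into normal, PBS control and treated groups. Dosing began 4 h after H1N1 inoculation: peptide at 1 mg kg−1 per day or oseltamivir carboxylate at 50 mg kg−1 per day, iv once daily for seven days. Body weight and mortality were followed for 15 consecutive days; n = 6.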

[12] = tested on: Influenza A virus; assay: Antiviral activity against Influenza A virus (H1N1) infected in BALB/c mouse assessed as reduction in lung index at 1 mg/kg/day, iv administered for 7 days and measured after 15 days; type: functional, organism-based; conditions: time 7.0 day
[13] = tested on: Influenza A virus; assay: Antiviral activity against Influenza A virus (H1N1) infected in BALB/c mouse assessed as decrease in TNF-alpha expression at 1 mg/kg/day, iv measured on day 2 and day 4 by ELISA; type: functional, organism-based; conditions: time 2-4 day
Method in brief: (§4)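 Balb/c mice were infected with H1N1 and treated iv once daily for seven days (peptide 1 mg kg−1 per day, starting 4 h post-inoculation), with PBS control and healthy groups. Serum was taken on days 2 and 4 post-inoculation. TNF-α, IL-6 and IFN-γ were measured by ELISA at A450. n = 6; Student's t test against the normal group.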

[14] = tested on: Influenza A virus; assay: Antiviral activity against Influenza A virus (H1N1) infected in BALB/c mouse assessed as decrease in IL6 expression at 1 mg/kg/day, iv measured on day 2 and day 4 by ELISA; type: functional, organism-based; conditions: time 2-4 day; method in brief: as §4
[15] = tested on: Influenza A virus; assay: Antiviral activity against Influenza A virus (H1N1) infected in BALB/c mouse assessed as decrease in INFgamma expression at 1 mg/kg/day, iv measured on day 2 and day 4 by ELISA; type: functional, organism-based; conditions: time 2-4 day; method in brief: as §4
[16] = Drug uptake in human HEK293T cells at 2 uM incubated for 12 hrs by HPLC analysis; type: ADME, cell-based; conditions: hek-293t
Method in brief: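 HEK 293T cells were exposed to peptide at 2 μM for 12 h, washed twice with PBS and lysed; proteins were precipitated. Peptide was read by HPLC on a C18 column with 0.1% TFA in water and 0.1% TFA in 80% acetonitrile, gradient 14–34% B over 0–20 min, 1 mL min−1.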

[17] = tested on: Influenza A virus (H1N1); assay: Inhibition of Influenza A virus (H1N1) neuraminidase at 25 uM using 4-MU-NANA as substrate after 60 mins by fluorescence method relative to control
Method in brief: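 Time-course format: neuraminidase incubated with peptide (25 μM) in the presence of 4-MU-NANA substrate for up to 180 min. Fluorescence intensity read at successive time points and expressed as inhibition ratio. Mean ± SD, n = 6.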

[18] = tested on: Influenza A virus; assay: Antiviral activity against Influenza A virus (H1N1) infected in BALB/c mouse assessed as animal survival rate at 1 mg/kg/day, iv administered for 7 days and monitored for 15 days relative to control; type: functional; conditions: time 7 day; method in brief: as §3
[19] = tested on: Influenza A virus; assay: Antiviral activity against Influenza A virus (H1N1) infected in BALB/c mouse assessed as animal survival rate at 50 mg/kg/day, iv administered for 7 days and monitored for 15 days relative to control; type: functional; conditions: time 7 day; method in brief: as §3

## C[C@H](NC(=O)[C@@H](NC(=O)[C@H](CCCCN)NC(=O)[C@@H](Cc1c[nH]cn1)NC(=O)[C@@H](CC(=O)O)NC(=O)[C@@H](N)CC(=O)O)[C@@H](C)O)C(=O)N[C@@H](Cc1c[nH]cn1)C(=O)N[C@@H](CCC(N)=O)C(=O)O
[1]
  IC50: 28.4 µM
[2]
  IC50: 48.2 µM
[3]
  Kd: 0.0386 µM
[4]
  HC50 at 1 h: 25 µM

## C[C@H](NC(=O)[C@@H]1CCCN1C(=O)[C@H](CCCCN)NC(=O)[C@@H](CCCNC(=N)N)NC(=O)[C@H](Cc1c[nH]cn1)NC(=O)CN)C(=O)N[C@@H](CCC(N)=O)C(=O)N1CCC[C@H]1C(=O)O
[5]
  IC50: < 25 µM
[1]
  IC50: 28.4 µM
[2]
  IC50: 31.3 µM
[4]
  HC50 at 1 h: 25 µM

## C[C@H](NC(=O)[C@@H]1CCCN1C(=O)[C@H](CCCCN)NC(=O)[C@H](CCCNC(=N)N)NC(=O)[C@@H](Cc1c[nH]c2ccccc12)NC(=O)CN)C(=O)N[C@@H](CCC(N)=O)C(=O)N1CCC[C@H]1C(=O)O
[1]
  IC50: 36 µM
[2]
  IC50: 27.5 µM
[3]
  Kd: 0.0277 µM
[4]
  HC50 at 1 h: 25 µM
[6]
  Activity: Non-Toxic
[7]
  Activity: Non-Toxic
[8]
  Stabilty: Stable
[9]
  Drug uptake: Active
[10]
  Drug uptake: Active
[11]
  Activity: Active
[12]
  Activity: Active
[13]
  Activity: Active
[14]
  Activity: Active
[15]
  Activity: Active
[16]
  Drug uptake: Active

## C[C@H](NC(=O)[C@@H]1CCCN1C(=O)[C@H](CCCCN)NC(=O)[C@@H](CCCNC(=N)N)NC(=O)[C@@H](CCCNC(=N)N)NC(=O)[C@H](N)CCC(=O)O)C(=O)N[C@@H](CCC(N)=O)C(=O)N1CCC[C@H]1C(=O)O
[5]
  IC50: 4.25 µM
[17]
  inhibition: 100%
[1]
  IC50: 2.26 µM
[2]
  IC50: 1.46 µM
[3]
  Kd: 0.011 µM
[4]
  HC50 at 1 h: 25 µM
[6]
  Activity: Non-Toxic
[7]
  Activity: Non-Toxic
[8]
  Stabilty: Stable
[9]
  Drug uptake: Active
[10]
  Drug uptake: Active
[18]
  Activity: 90%
[11]
  Activity: Active
[12]
  Activity: Active
[13]
  Activity: Active
[14]
  Activity: Active
[15]
  Activity: Active
[16]
  Drug uptake: Active

## CSCC[C@H](NC(=O)[C@@H](NC(=O)[C@@H](CCCNC(=N)N)NC(=O)[C@@H](Cc1ccccc1)NC(=O)[C@H](N)CCC(=O)O)[C@@H](C)O)C(=O)N[C@H](C(=O)N[C@@H](Cc1c[nH]cn1)C(=O)N1CCC[C@H]1C(=O)N[C@@H](CCCCN)C(=O)O)C(C)C
[1]
  IC50: 15.7 µM
[2]
  IC50: 23.8 µM
[3]
  Kd: 0.0203 µM
[4]
  HC50 at 1 h: 25 µM
[6]
  Activity: Non-Toxic
[7]
  Activity: Non-Toxic

## CC(C)C[C@H](NC(=O)[C@@H]1CCCN1C(=O)[C@H](CCCNC(=N)N)NC(=O)[C@@H](CCCNC(=N)N)NC(=O)[C@@H](CCCNC(=N)N)NC(=O)[C@H](N)Cc1ccccc1)C(=O)N[C@@H](CCCNC(=N)N)C(=O)N[C@@H](C)C(=O)O
[1]
  IC50: 22.7 µM
[2]
  IC50: 50.2 µM
[4]
  HC50 at 1 h: 25 µM
[6]
  Activity: Non-Toxic
[7]
  Activity: Non-Toxic

## C[C@H](NC(=O)[C@H](CCC(N)=O)NC(=O)[C@H](C)NC(=O)[C@H](Cc1c[nH]cn1)NC(=O)[C@H](CCCCN)NC(=O)[C@H](CCCNC(=N)N)NC(=O)[C@@H](CC(=O)O)NC(=O)[C@H](N)CCC(=O)O)C(=O)O
[5]
  IC50: < 25 µM
[1]
  IC50: 3.08 µM
[2]
  IC50: 3.32 µM
[3]
  Kd: 0.0366 µM
[4]
  HC50 at 1 h: 25 µM

## CCC(CC)O[C@@H]1C=C(C(=O)O)C[C@H](N)[C@H]1NC(C)=O [OSELTAMIVIR CARBOXYLATE]
[1]
  IC50: 0.0113 µM
[2]
  IC50: 0.0056 µM
[19]
  Activity: 100%

## C[C@H](NC(=O)[C@@H](NC(=O)[C@H](CCCCN)NC(=O)[C@H](Cc1c[nH]cn1)NC(=O)[C@H](Cc1ccccc1)NC(=O)[C@H](CCC(=O)O)NC(=O)[C@H](N)CCCCN)[C@@H](C)O)C(=O)N[C@@H](CCC(N)=O)C(=O)N1CCC[C@H]1C(=O)O
[5]
  IC50: < 25 µM
[1]
  IC50: 16.6 µM
[2]
  IC50: 25.4 µM
[3]
  Kd: 0.0286 µM
[4]
  HC50 at 1 h: 25 µM

## C[C@H](NC(=O)[C@@H]1CCCN1C(=O)[C@H](CCCCN)NC(=O)[C@H](CCC(=O)O)NC(=O)[C@@H](CCC(=O)O)NC(=O)[C@H](N)CCC(=O)O)C(=O)N[C@@H](CCC(N)=O)C(=O)N1CCC[C@H]1C(=O)O
[1]
  IC50: 36.1 µM
[2]
  IC50: 64.3 µM
[4]
  HC50 at 1 h: 25 µM

## CC(C)C[C@H](NC(=O)[C@@H](CCCNC(=N)N)NC(=O)[C@H](CCCCN)NC(=O)[C@H](N)Cc1c[nH]c2ccccc12)C(=O)N[C@@H](Cc1c[nH]cn1)C(=O)N[C@@H](Cc1c[nH]cn1)C(=O)N[C@@H](CCCCN)C(=O)N1CCC[C@H]1C(=O)N[C@@H](C)C(=O)O
[5]
  IC50: < 25 µM
[1]
  IC50: 16 µM
[2]
  IC50: 17.9 µM
[3]
  Kd: 0.019 µM
[4]
  HC50 at 1 h: 25 µM
[6]
  Activity: Non-Toxic
[7]
  Activity: Non-Toxic
